In assay [1] the test system is MIA PaCa-2. The assay is described as follows: Cytotoxicity against human MIAPaCa2 cells assessed as decrease in cell proliferation after 72 hrs by MTT assay. The assay is classed as functional, cell-based. To be noted: MIA PaCa-2, 72 h. The essentials: (§1)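 MTT assay. Cells (3000–8000/well) attached overnight in RPMI1640 with 10% FBS; the GR line was kept with 200 nM gemcitabine. Serial dilutions (30 nM–10 μM for most lines) were applied for 72 h. MTT was added at a final 300 μg/mL for 3 h at 37°C, formazan was dissolved in DMSO and A570 read. Inhibition = (1 − OD treated/OD control) × 100. IC50 given as mean ± SD, three independent experiments.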

The subject of assay [2] is PANC-1. The assay is described as follows: Cytotoxicity against human PANC1 cells assessed as decrease in cell proliferation after 72 hrs by MTT assay. It counts as functional, cell-based. The settings on record: PANC-1, 72 h. Summed up:
as §1

In assay [3] the test system is BXPC-3. The assay is described as follows: Cytotoxicity against human BxPC3 cells assessed as decrease in cell proliferation after 72 hrs by MTT assay. To be noted: BXPC-3, 72 h. It counts as functional, cell-based. The essentials: as §1
Assay [4] deals with MIA PaCa-2. The assay is described as follows: Cytotoxicity against gemcitabine-resistant human MIAPaCa2 cells assessed as decrease in cell proliferation after 72 hrs by MTT assay. To be noted: MIA PaCa-2, 72 h. The assay is classed as functional, cell-based. Summed up:
as §1

The nature of assay [5]: Cytotoxicity against HPDEC assessed as decrease in cell proliferation after 72 hrs by MTT assay. The assay is classed as cell-based. To be noted: Homo sapiens. Summed up: as §1
For assay [6], the system named is MIA PaCa-2. The assay is described as follows: Inhibition of mtDNA transcription from LSP promoter in human MIAPaCa2 cells after 4 hrs by Bru-seq analysis. It counts as functional, cell-based. Summed up:
(§2)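 MIA PaCa-2 cells were seeded at 4×10^6 per 10 cm dish and treated the next day for 4 h, with DMSO as control. Bromouridine (2 mM final) was added for the last 30 min. Total RNA was isolated in TRIZOL, and Bru-labelled RNA was immunocaptured, made into cDNA libraries and deep-sequenced. Read-out was nascent signal across mitochondrial heavy-strand (HSP2) and light-strand (LSP) transcripts.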

Assay [7] has as its system MIA PaCa-2. The assay is described as follows: Inhibition of mtDNA transcription from HSP2 promoter in human MIAPaCa2 cells after 4 hrs by Bru-seq analysis. The assay is classed as functional, cell-based. The essentials:
as §2

For assay [8], the system named is MIA PaCa-2. The assay is described as follows: Induction of reactive oxygen species generation in human MIAPaCa2 cells at 1.1 to 10 uM after 24 hrs in presence of NAC by H2DCFDA reactivity assay. The assay is classed as functional, cell-based. The essentials:
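H2DCFDA assay. Trypsinized MIA PaCa-2 cells in suspension were loaded with 20 μM H2DCFDA for 30 min at 37°C, washed and plated at 20,000/well. After 30 min they were treated with compound at 10, 3.3 or 1.1 μM. Fluorescence was read at 493/523 nm over time. DMSO basal and unstained controls were included. NAC pretreatment, where used, was 5 mM for 30 min. Duplicates, three independent experiments.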

The test system of assay [9] is MIA PaCa-2. The assay is described as follows: Cytotoxicity against human MIAPaCa2 cells assessed as decrease in cell proliferation after 72 hrs in presence of NAC by MTT assay. It counts as functional, cell-based. Summed up:
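MIA PaCa-2 cells were treated for 72 h with compound in the presence of 5 mM NAC. Viability was read by MTT (final 300 μg/mL, 3 h, A570). Mean ± SD of three independent experiments.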

Assay [10] in a line: Induction of compound aggregation.
The nature of assay [11]: Induction of compound colloidal behavior.

Active and inactive are the calls of the source. No cut-off for these calls is given here. A value given as a limit tells only on which side of the number the result lay.

Take `Nc1cccc(C(=O)NCCC[P+](c2ccccc2)(c2ccccc2)c2ccccc2)c1`: the IC50 in assay [1], in assay [2] and in assay [3] was > 30 µM each time.
Regarding `O=C1C(Nc2cccc(B(O)O)c2)=CC(=O)c2ncncc21`, the IC50 was > 10 µM in [1], 9 µM in assay [2] and > 10 µM in assay [3].
Turning to `O=C(NCCC[P+](c1ccccc1)(c1ccccc1)c1ccccc1)c1ccc(NC2=CC(=O)c3ncncc3C2=O)cc1`, the IC50 came to 15.3 µM in [1]; 17.7 µM in assay [4]; 18.3 µM in assay [5]; 11.7 µM in assay [2]; 21.5 µM in assay [3].
Regarding `CCc1ccc(-c2ccc(NC3=CC(=O)c4ncncc4C3=O)cc2)cc1`, the IC50 in assay [1] came out at 2 µM; in assay [2], 1.2 µM; in assay [3], 3.1 µM.
In the case of `O=C(NCCC[P+](c1ccccc1)(c1ccccc1)c1ccccc1)c1cccc(NC2=CC(=O)c3ncncc3C2=O)c1`, the half-maximal inhibitory concentration (IC50) in assay [4] was 16.2 µM; in assay [5], 24.3 µM; in assay [2], 14.3 µM; in [3], 21.3 µM.
On to `COc1ccc(NC2=CC(=O)c3ncncc3C2=O)cc1`, for which the results for the concentration for half-maximal inhibition (IC50) in [1], in [2] and in [3] were 1.9 µM, 0.8 µM and 1.7 µM, respectively.
Regarding `O=C1C(Nc2ccc(Oc3ccccc3)cc2)=CC(=O)c2ncncc21`, the IC50 stood at 3.7 µM in assay [1], 1.8 µM in [2] and 3.6 µM in assay [3].
As to `COc1cccc(NC2=CC(=O)c3ncncc3C2=O)c1`, the concentration for half-maximal inhibition (IC50) in [1] worked out at 1.8 µM; in [2] it was 0.6 µM; in assay [3] it was 1.8 µM.
In the case of `O=C1C(Nc2ccc(OC(F)(F)F)cc2)=CC(=O)c2ncncc21`, the IC50 worked out at 1.4 µM in assay [1], 0.9 µM in assay [2] and 0.9 µM in [3].
As to `O=C1C(NCc2ccc(F)cc2)=CC(=O)c2ncncc21`, the 50% inhibitory concentration (IC50) in assay [1] amounted to 1.7 µM; in [2], 1 µM; in assay [3], 1.4 µM.
As for `NS(=O)(=O)c1ccc(NC2=CC(=O)c3ncncc3C2=O)cc1`, the 50% inhibitory concentration (IC50) in assay [1], in [2] and in [3] was > 10 µM in each case.
As to `CC[C@@]1(O)C(=O)OCc2c1cc1n(c2=O)Cc2cc3ccccc3nc2-1`, the inhibition result in [6] and in assay [7] was “inactive” in each case.
As to `O=C1C=CC(=O)c2ncncc21`, the values for the IC50 in assay [1], in [2] and in assay [3] were 9.4 µM, 18 µM and 19.4 µM, respectively.
Consider `COc1cc(NC2=CC(=O)c3ncncc3C2=O)cc(OC)c1`, for which the results for the half-inhibitory concentration (IC50) in [1], in [2] and in assay [3] were 7.7 µM, 7.2 µM and 16.3 µM, respectively.
On to `NC(=O)c1ccc(NC2=CC(=O)c3ncncc3C2=O)cc1`, for which the IC50 in assay [1] was 8 µM; in assay [2], 6.3 µM; in [3] it was > 10 µM.
On the same counts, the results for `COC(=O)c1ccc(NC2=CC(=O)c3ncncc3C2=O)cc1` are 2.2 µM, 1.1 µM and 5.8 µM.
In the case of `Cc1ccc(-c2ccc(NC3=CC(=O)c4ncncc4C3=O)cc2F)cc1`, the concentration for half-maximal inhibition (IC50) was found to be 4.6 µM in [1], 4.8 µM in [2] and 5 µM in [3].
For `CCOC(=O)c1ccc(NC2=CC(=O)c3ncncc3C2=O)cc1`, the IC50 in assay [1] came out at 5.5 µM; in [2], 1.6 µM; in assay [3], 5.9 µM.
On the same counts, the results for `Nc1ccc(C(=O)NCCC[P+](c2ccccc2)(c2ccccc2)c2ccccc2)cc1` are > 30 µM, > 30 µM and > 30 µM.
Turning to `COc1cc(NC2=CC(=O)c3ncncc3C2=O)cc(OC)c1OC`, the half-maximal inhibitory concentration (IC50) was 1.5 µM in [1]; 2 µM in assay [4]; 3.2 µM in assay [5]; 0.8 µM in assay [2]; 1.6 µM in assay [3]. In addition, the outcome in [8] and in assay [9] was inactive. The result in assay [10] and in assay [11] was Active.
As to `COc1ccc(-c2ccc(NC3=CC(=O)c4ncncc4C3=O)cc2)cc1`, the IC50 in assay [1] is 2.1 µM; in assay [2], 2.3 µM; in assay [3], 3.5 µM.
For the compound `O=C1C(Nc2ccc(CO)cc2)=CC(=O)c2ncncc21`, the IC50 in [1] came out at 3.5 µM; in [2], 1 µM; in assay [3] it was 5.7 µM.
As for `Nc1ccc(-c2ccc(NC3=CC(=O)c4ncncc4C3=O)cc2)cc1`, the IC50 stood at 2.5 µM in assay [1], 3.7 µM in [2] and 3.5 µM in assay [3].
As for `COc1ccc(NC2=CC(=O)c3ncncc3C2=O)cc1OC`, the concentration for half-maximal inhibition (IC50) was 1.8 µM in [1], 0.9 µM in [2] and 1.5 µM in assay [3].
In the case of `OO`, in assay [9], the result was inactive.
Consider `O=C1C(Nc2ccc(-c3ccc(F)cc3)cc2)=CC(=O)c2ncncc21`, for which the IC50 was 3.5 µM in assay [1], 3.2 µM in assay [2] and 4.4 µM in assay [3].

(Values after ChEMBL document CHEMBL4052826, “Design and Synthesis of Novel Reactive Oxygen Species Inducers for the Treatment of Pancreatic Ductal Adenocarcinoma” (J Med Chem, 2018).)
